These results are taken from ChEMBL document CHEMBL3774339, “Exploring Selective Inhibition of the First Bromodomain of the Human Bromodomain and Extra-terminal Domain (BET) Proteins” (J Med Chem, 2016).

Structures are written as SMILES. Some results are limits rather than exact numbers.

Test [1] addresses Bromodomain-containing protein 3 (Homo sapiens, UniProt Q15059). The experiment in a line: Inhibition of human BRD3 bromodomain2 using H4KAc 5/8/12/16 peptide as substrate incubated overnight by HTRF assay. (TR-FRET usually uses a lanthanide donor and a delayed reading to cut background.)
Test [2] deals with Bromodomain testis-specific protein (Homo sapiens, UniProt Q58F21). The experiment in a line: Inhibition of GST-tagged human BRDT bromodomain1 using H4KAc 5/8/12/16 peptide as substrate incubated overnight by HTRF assay.
Test [3] addresses T1, ATPase family AAA domain-containing protein 2 (Homo sapiens, UniProt Q6PL18).
T1 sequence (Q6PL18 whole entry): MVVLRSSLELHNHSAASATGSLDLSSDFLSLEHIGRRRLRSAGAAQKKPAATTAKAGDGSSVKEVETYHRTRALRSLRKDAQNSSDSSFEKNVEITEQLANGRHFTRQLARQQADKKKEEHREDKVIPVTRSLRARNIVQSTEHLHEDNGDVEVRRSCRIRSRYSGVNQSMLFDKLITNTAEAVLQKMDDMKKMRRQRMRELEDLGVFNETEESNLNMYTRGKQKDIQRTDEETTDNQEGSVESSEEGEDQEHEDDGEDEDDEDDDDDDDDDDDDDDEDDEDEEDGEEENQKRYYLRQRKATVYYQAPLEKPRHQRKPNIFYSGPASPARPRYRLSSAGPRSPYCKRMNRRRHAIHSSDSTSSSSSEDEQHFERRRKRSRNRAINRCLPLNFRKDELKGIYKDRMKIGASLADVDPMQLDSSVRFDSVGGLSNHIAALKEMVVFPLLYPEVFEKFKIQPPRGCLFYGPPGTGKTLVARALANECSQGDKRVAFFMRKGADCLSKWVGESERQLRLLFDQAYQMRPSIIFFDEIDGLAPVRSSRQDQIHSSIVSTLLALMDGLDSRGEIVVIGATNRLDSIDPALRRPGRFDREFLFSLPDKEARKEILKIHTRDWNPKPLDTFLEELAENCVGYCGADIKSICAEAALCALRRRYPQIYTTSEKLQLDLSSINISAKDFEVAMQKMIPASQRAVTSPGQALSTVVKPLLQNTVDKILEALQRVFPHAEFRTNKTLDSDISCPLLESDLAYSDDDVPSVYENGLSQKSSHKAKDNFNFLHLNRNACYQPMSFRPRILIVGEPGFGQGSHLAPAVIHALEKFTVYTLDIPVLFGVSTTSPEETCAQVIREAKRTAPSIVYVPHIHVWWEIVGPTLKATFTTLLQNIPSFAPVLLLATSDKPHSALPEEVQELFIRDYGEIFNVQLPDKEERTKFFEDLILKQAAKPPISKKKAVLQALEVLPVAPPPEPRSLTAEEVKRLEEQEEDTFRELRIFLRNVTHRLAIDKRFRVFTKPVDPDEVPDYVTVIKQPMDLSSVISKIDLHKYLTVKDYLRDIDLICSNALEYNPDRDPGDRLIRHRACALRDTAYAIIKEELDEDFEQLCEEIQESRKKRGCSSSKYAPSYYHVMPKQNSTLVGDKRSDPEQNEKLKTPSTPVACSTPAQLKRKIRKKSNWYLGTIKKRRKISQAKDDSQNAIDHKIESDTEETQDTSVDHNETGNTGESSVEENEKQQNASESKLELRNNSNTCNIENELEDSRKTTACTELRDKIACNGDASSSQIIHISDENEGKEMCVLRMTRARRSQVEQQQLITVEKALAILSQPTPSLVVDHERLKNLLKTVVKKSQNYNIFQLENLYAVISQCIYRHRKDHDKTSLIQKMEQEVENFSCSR
The experiment in a line: Inhibition of GST-tagged human ATAD2 using H4KAc 5/8/12/16 peptide as substrate incubated overnight by HTRF assay.

The test system of test [4] is Jurkat. The experiment in a line: Downregulation of c-Myc in human Jurkat cells assessed as expression level after 24 hrs by Western blot analysis. The format is functional, cell-based. The procedure, abridged:
(§1)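 Jurkat cells exposed to different compound concentrations in 0.5% DMSO for 24 h. c-Myc detected on blots loaded with 50 μg protein.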
For orientation: A western blot detects proteins with antibodies after separation by electrophoresis.

Test [5] deals with Jurkat. The experiment in a line: Downregulation of c-Myc in human Jurkat cells assessed as expression level at 1 uM after 24 hrs by Western blot analysis. Type of test: functional. An outline of the steps:
as §1

Test [6] concerns Jurkat. The experiment in a line: Antiproliferative activity against human Jurkat cells after 72 hrs by Cell Titer-Glo luminescence assay. The format is functional, cell-based. The procedure, abridged:
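Jurkat cell viability read across a range of compound concentrations after 72 h incubation at 37 °C. EC50 taken from the dose–response.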
(In general: In ATP-based viability assays light output follows the ATP content of the culture.)

The species named for test [7] is Homo sapiens. As to the kind of experiment: Selectivity ratio of IC50 for GST-tagged human BRD3 bromodomain1 to IC50 for GST-tagged human BRD4 bromodomain1.
For test [8], the system named is Jurkat. As to the kind of experiment: Downregulation of c-Myc in human Jurkat cells assessed as expression level at 50 uM after 24 hrs by Western blot analysis. The format is functional. An outline of the steps:
as §1

Test [9] is filed under the species Homo sapiens. The experiment in a line: Selectivity ratio of IC50 for GST-tagged human BRDT bromodomain1 to IC50 for GST-tagged human BRD4 bromodomain1.
The test system of test [10] is Jurkat. As to the kind of experiment: Downregulation of c-Myc in human Jurkat cells assessed as expression level at 10 uM after 24 hrs by Western blot analysis. Type of test: functional. The procedure, abridged: as §1
The species entered for test [11] is Homo sapiens. As to the kind of experiment: Selectivity ratio of IC50 for GST-tagged human BRD2 bromodomain1 to IC50 for GST-tagged human BRD4 bromodomain1.
The target in test [12] is Bromodomain-containing protein 4 (Homo sapiens, UniProt O60885). The experiment in a line: Inhibition of GST-tagged human BRD4 bromodomain1 using H4KAc 5/8/12/16 peptide as substrate incubated overnight by HTRF assay.

Chain of Bromodomain-containing protein 3 (Q15059 whole entry): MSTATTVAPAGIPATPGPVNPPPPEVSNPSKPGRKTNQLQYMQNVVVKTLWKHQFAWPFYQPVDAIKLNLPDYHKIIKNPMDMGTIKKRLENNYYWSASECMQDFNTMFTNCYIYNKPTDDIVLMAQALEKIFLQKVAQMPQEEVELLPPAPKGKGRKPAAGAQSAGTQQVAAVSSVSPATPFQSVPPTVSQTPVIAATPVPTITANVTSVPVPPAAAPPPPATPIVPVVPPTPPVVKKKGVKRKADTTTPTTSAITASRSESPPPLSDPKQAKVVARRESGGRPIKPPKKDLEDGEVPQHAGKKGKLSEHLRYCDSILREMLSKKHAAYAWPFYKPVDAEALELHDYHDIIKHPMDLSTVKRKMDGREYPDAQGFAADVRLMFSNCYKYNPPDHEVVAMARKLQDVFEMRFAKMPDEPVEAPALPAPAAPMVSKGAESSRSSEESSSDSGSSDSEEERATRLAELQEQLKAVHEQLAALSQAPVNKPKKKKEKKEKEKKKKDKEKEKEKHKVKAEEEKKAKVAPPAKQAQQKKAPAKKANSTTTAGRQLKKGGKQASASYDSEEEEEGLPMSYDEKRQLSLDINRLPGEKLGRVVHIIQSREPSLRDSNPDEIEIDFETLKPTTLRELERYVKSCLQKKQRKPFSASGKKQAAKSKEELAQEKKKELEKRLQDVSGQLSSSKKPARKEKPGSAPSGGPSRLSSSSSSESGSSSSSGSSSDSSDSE

In turn, `CCn1cnc2c1c(=O)[nH]c(=O)n2Cc1ccc(Cl)cc1` yielded a 50% inhibitory concentration (IC50) in test [1] of 1.8 µM.
`CCn1c(CSc2n[nH]c(N)n2)nc2c1c(=O)[nH]c(=O)n2Cc1ccc(Cl)cc1`: the IC50 in test [2] is over 100 µM.
As for `CCCCc1c(C)nc2nc(SCc3nc4c(c(=O)[nH]c(=O)n4CCCC)n3CC)nn2c1C`, the IC50 in test [2] and in test [3] was over 100 µM each time. Also, the Activity result in the test on Jurkat [4] is “Dose-dependent effect”; in the test on Jurkat [5], 62%; in the test on Jurkat [6] it was “Dose-dependent effect”; in the test on Jurkat [8] it was 3%; in the test on Jurkat [10] it was 98%. The molecule further gave an EC50 in the test with Jurkat [6] of 27 µM. Besides, the Ratio IC50 in the test listed under Homo sapiens [7], in the test listed under Homo sapiens [9] and in the test filed under Homo sapiens [11] was over 10 in each case.
`CCCCn1c(=O)[nH]c(=O)c2c1nc(CSc1n[nH]c(N)n1)n2CC`: the concentration for half-maximal inhibition (IC50) in test [12] was over 50 µM.

Broadly, the IC50 is the point on the concentration scale where inhibition reaches its midpoint. A high value points to weaker potency. A word on the EC50: it is the concentration needed to bring the measured effect to its halfway point. Low readings indicate an effect from little substance, high ones a need for much substance.
